Data as given in ChEMBL document CHEMBL3608216, “Synthesis and evaluation of novel pleuromutilin derivatives with a substituted pyrimidine moiety” (2015).
≈ marks a conversion by molar mass, not a printed value.

Tests used:
Format in all cases: functional
Staphylococcus aureus [1] = assay: Antibacterial activity against […] Staphylococcus aureus ATCC 29213 after 24 to 48 hrs by agar dilution method
In short: (§1)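 Agar dilution per NCCLS. Compounds at 1.28 mg/mL stock in 15%–30% DMSO/water, two-fold serial dilutions (11 total) in water, mixed 1:10 into hot Mueller-Hinton agar. Inocula from blood slants adjusted to about 10^5–10^6 CFU/mL in 0.90% saline, spotted onto plates, incubated 36.5 °C for 24–48 h. MIC is the lowest concentration giving complete growth inhibition. Run in triplicate.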

Bacillus subtilis = assay: Antibacterial activity against Bacillus subtilis […] after 24 to 48 hrs by agar dilution method
In short: (§2)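 Agar dilution per NCCLS. Compounds were dissolved in 15%–30% DMSO in water, serially two-fold diluted in distilled water (11 dilutions) and incorporated into hot Mueller–Hinton agar at a tenfold further dilution. Inocula from blood slants were adjusted to about 10^5–10^6 CFU/mL in 0.90% saline and spotted onto the plates, then incubated at 36.5 °C for 24–48 h. MIC was the lowest concentration giving complete growth inhibition; run in triplicate.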

Escherichia coli = assay: Antibacterial activity against Escherichia coli ATCC 25922 after 24 to 48 hrs by agar dilution method; in short: as §2
[2] = system: Staphylococcus epidermidis; assay: Antibacterial activity against […] Staphylococcus epidermidis ATCC 35984 after 24 to 48 hrs by agar dilution method; settings: RP62A; in short: as §1
Staphylococcus aureus [3] = assay: Antibacterial activity against […] Staphylococcus aureus in iv dosed neutropenic mouse systemic infection model assessed as increase in mouse survival measured on day 4
In short: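 Male and female mice made neutropenic with ip cyclophosphamide, 150 mg/kg for four days, then 100 mg/kg one day before inoculation. Infected ip with 0.5 mL MRSA at 10^9 CFU/mL, 10 per group. About 1 h later dosed iv at 2, 3, 4.46, 6.64 and 10 mg/kg in 0.5 mL soybean lecithin:sterile water (1:30). Endpoint was survival at day 4. ED50 calculated by Reed–Muench using the Hill equation.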

Row | SMILES | MIC (Staphylococcus aureus [1]) [µg/mL] | MIC (Bacillus subtilis) [µg/mL] | MIC (Escherichia coli) [µg/mL] | MIC [2] [µg/mL] | Activity (Staphylococcus aureus [3]) | ED50 (Staphylococcus aureus [3]; 96 h) [mg/kg]
1 | C=C[C@]1(C)C[C@@H](OC(=O)CSc2nc(N)cc(O)n2)[C@]2(C)[C@H](C)CC[C@]3(CCC(=O)[C@H]32)[C@@H](C)[C@@H]1O | 0.25 (≈ 0.496 µM) | 32 (≈ 63.5 µM) | 16 (≈ 31.8 µM) | 0.125 (≈ 0.248 µM) |  | 
2 | C=C[C@]1(C)C[C@@H](OC(=O)CSc2nc(O)cc(NC(=O)[C@H](N)C(C)C)n2)[C@]2(C)[C@H](C)CC[C@]3(CCC(=O)[C@H]32)[C@@H](C)[C@@H]1O | 1 (≈ 1.66 µM) | 8 (≈ 13.3 µM) | 64 (≈ 106 µM) | 0.125 (≈ 0.207 µM) |  | 
3 | C=C[C@]1(C)C[C@@H](OC(=O)CSCCN(CC)CC)[C@]2(C)[C@H](C)CC[C@]3(CCC(=O)[C@H]32)[C@@H](C)[C@@H]1O.O=C(O)/C=C/C(=O)O [TIAMULIN FUMARATE] | 0.5 | 32 | 8 | 0.25 | Dose-dependent effect | 5.95
4 | C=C[C@]1(C)C[C@@H](OC(=O)CSc2nc(O)cc(NC(=O)[C@H]3CCCCN3)n2)[C@]2(C)[C@H](C)CC[C@]3(CCC(=O)[C@H]32)[C@@H](C)[C@@H]1O | 8 (≈ 13 µM) | 16 (≈ 26 µM) | 32 (≈ 52 µM) | 2 (≈ 3.25 µM) |  | 
5 | C=C[C@]1(C)C[C@@H](OC(=O)CSc2nc(N)cc(=O)n2C)[C@]2(C)[C@H](C)CC[C@]3(CCC(=O)[C@H]32)[C@@H](C)[C@@H]1O | 2 (≈ 3.86 µM) | 16 (≈ 30.9 µM) | 32 (≈ 61.8 µM) | 1 (≈ 1.93 µM) |  | 
6 | C=C[C@]1(C)C[C@@H](OC(=O)CSc2nc(O)cc(NC(=O)[C@@H]3CCCCN3)n2)[C@]2(C)[C@H](C)CC[C@]3(CCC(=O)[C@H]32)[C@@H](C)[C@@H]1O | 4 (≈ 6.51 µM) | 16 (≈ 26 µM) | 16 (≈ 26 µM) | 1 (≈ 1.63 µM) |  | 
7 | C=C[C@]1(C)C[C@@H](OC(=O)CSc2nc(O)cc(NC(=O)[C@@H](N)C(C)C)n2)[C@]2(C)[C@H](C)CC[C@]3(CCC(=O)[C@H]32)[C@@H](C)[C@@H]1O | 2 (≈ 3.32 µM) | 16 (≈ 26.5 µM) | 32 (≈ 53.1 µM) | 0.5 (≈ 0.829 µM) |  | 
8 | C=C[C@]1(C)C[C@@H](OC(=O)CSc2nc(N)cc(OC)n2)[C@]2(C)[C@H](C)CC[C@]3(CCC(=O)[C@H]32)[C@@H](C)[C@@H]1O | 1 (≈ 1.93 µM) | 16 (≈ 30.9 µM) | 32 (≈ 61.8 µM) | 0.5 (≈ 0.966 µM) |  | 
9 | C=C[C@]1(C)C[C@@H](OC(=O)CSc2nc(O)cc(NC(C)=O)n2)[C@]2(C)[C@H](C)CC[C@]3(CCC(=O)[C@H]32)[C@@H](C)[C@@H]1O |  | 32 (≈ 58.6 µM) | 8 (≈ 14.7 µM) |  |  | 
